# Screening results as filed in PubChem BioAssay.
# Shown is part of a subset that was picked to be rich in hits.
# UPR XBP1 act = adaptive UPR (XBP1) activation | activation, % at 20 µM | 0.33% of 330,000 active | CHO-XBP1 luciferase reporter, IRE1-XBP1 UPR activation, luminescence; percent of tunicamycin response, DMSO as zero;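 active means versus positive control, 20 µM dose yields 30% or more activation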;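 further: 100% = tunicamycin at 10 µg/mL and 0% = DMSO only wells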
#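 Assay system: IRE1-XBP1 luciferase reporter CHO line. Input: 1000 cells/well. Buffer or medium: F12 with 10% serum. Doses: 20 µM, 1% DMSO. Times: overnight seeding at 37 °C, 6 h compound treatment at 37 °C. Technique: Steady-Glo luciferase glow luminescence, 10 min after reagent addition.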
# CHOP inh = CHOP inhibition in unfolded protein response; CHO-K1 CHOP-promoter luciferase, tunicamycin-induced, 15-18 h; inhibition, % at 10 µM; 3.8% of 220,000 active; AID 2732;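 active means compounds that reduced the stress-induced luciferase reporter signal by more than about 70% of percent inhibition, limit read from the data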;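 further: 0% = tunicamycin plus vehicle and 100% = wells without tunicamycin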
# 697 NFkB inh = inhibitors of the PMA/ionomycin-induced NF-kB reporter in 697 B cells; 697 B-cell NF-kB luciferase reporter, 16 h; AID 435022; inhibition, % at 4 µM; 0.33% of 330,000 active; in the data active means inhibition above about 35%
# UPR CHOP act = apoptotic UPR (CHOP) activation | CHO-CHOP luciferase reporter, luminescence; percent of tunicamycin response over DMSO baseline | activation, % at 10 µM | 0.34% of 330,000 active;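 active means at 10 µM dose, activation of 40% or more, normalized to positive control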;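 further: 100% = tunicamycin at 10 µg/mL and 0% = DMSO alone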
#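 assay system = CHO CHOP reporter cells | amount = 500 CHO-CHOP cells per well | buffer or medium = F12 with 10% FBS | incubation = 16-18 h cell attachment, then 6 h compound exposure, 37 °C | detection = luminescence read with Steady-Glo | read-out = percent activation relative to tunicamycin control | controls = tunicamycin high control, DMSO low control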
# Jurkat NFkB inh = lowers PMA/ionomycin-induced NF-kB signal in Jurkat cells. AID 435003. 0.53% of 330,000 active. PMA/ionomycin-induced NF-kB luciferase reporter, luminescence. inhibition, % at 4 µM; in the data active means inhibition above about 50%
# CHOP UPR conf = apoptotic UPR (CHOP) activation, confirmed. shares compounds with UPR CHOP act. CHO-CHOP cells, CHOP-luciferase reporter luminescence; percent of tunicamycin response, DMSO as zero. activation, % at 10 µM. 64% of 1,000 active; in the data active means activation above about 33%;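 further: 0% = DMSO wells and 100% = tunicamycin 10 µg/mL wells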
# XBP1 UPR conf = adaptive UPR (XBP1) activation, confirmed. shares compounds with UPR XBP1 act. CHO-XBP1 IRE1-XBP1 luciferase reporter, luminescence. activation, % at 20 µM. 63% of 1,000 active. AID 485299;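 active means reporter signal at least 30% of the positive control's activation in two or more of four replicate wells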;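 further: plate controls were DMSO negative control for no effect and tunicamycin 10 µg/mL positive control for full effect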
# Active calls of the source: *; · = no result given.
SMILES,UPR XBP1 act,CHOP inh,697 NFkB inh,UPR CHOP act,Jurkat NFkB inh,CHOP UPR conf,XBP1 UPR conf
Cc1ccc2c(c1)C(c1ccc([N+](=O)[O-])cc1)=NNC(c1ccc(Br)cc1)=N2,84.3*,94.0*,13.2,74.5*,1.2,25.4,74.4*
COc1ccc2nc(/C(C#N)=C\c3ccc(Oc4ccc([N+](=O)[O-])cn4)cc3)[nH]c2c1,181.6*,70.9*,-7.5,98.4*,8.0,24.1,36.6*
CCOc1ccccc1-n1c(SCC(=O)Nc2ccc(CC)cc2)nc2n[nH]c(C)c2c1=N,245.6*,96.0*,1.3,181.2*,-0.7,107.1*,232.5*
CC1c2nc3ccccc3n2C(CC(=O)NCc2ccccn2)C(=O)N1Cc1ccccc1 (configuration not stated),0.0,37.0,17.2,0.1,-3.5,·,·
O=C1c2ccccc2C(=O)N1/N=C/c1ccc(O)c(O)c1,72.0*,70.1*,-83.3,53.9*,9.5,18.3,37.2*
Cc1ccc(NC(=O)CSc2nnc(N)s2)cc1S(=O)(=O)N1CCOCC1,-1.0,·,2.1,-0.9,10.7,·,·
CC(=O)OC1CC(c2cc(C(C)(C)C)c(O)c(C(C)(C)C)c2)=NO1 (configuration not stated),-2.3,21.2,9.1,-2.5,-3.3,·,·
O=C(N/N=C/c1cn(-c2ccccc2)nc1-c1cc2ccccc2o1)c1cccnc1,1.5,64.9,-93.4,-4.7,-121.9,·,·
Cc1c2cnn(-c3ccccc3)c(=O)c2c(C)n1CCCC(=O)NCCN1CCN(C)CC1,-2.4,-0.9,7.1,-1.9,-2.4,·,·
N=C1S/C(=C\c2ccccc2F)C(=O)N1c1ccc(F)cc1,-2.6,-4.4,-17.5,-1.3,-21.1,·,·
Cc1ccc(Cn2c(Sc3ncccn3)nc3c2c(=O)[nH]c(=O)n3C)cc1,1.8,0.1,-16.4,0.0,-11.1,·,·
CN1CCCC1CCNc1ccc2oc3ccccc3c(=O)c2c1 (configuration not stated),-1.5,·,-63.3,1.3,-130.5,·,·
CCOc1cc(C2C(C(=O)c3ccco3)=C(O)C(=O)N2CC2CCCO2)ccc1O (configuration not stated),-1.7,·,11.5,1.8,7.8,·,·
Cc1ccc2c(c1)c1c(n2CC(O)CN2CCCCCC2)CCCC1 (configuration not stated),1.4,·,-3.4,0.0,-13.4,·,·
O=C(Nc1ccc(F)cc1F)NC1CCCCCCC1,4.0,·,-64.9,4.6,-48.2,·,·
O=c1[nH]c(-c2ccc(-c3cccc(Cl)c3)o2)nc2ccccc12,91.9*,·,-124.4,74.1*,-127.4,105.4*,176.2*
Cc1ccccc1NC(=O)c1ccc(N/N=C/c2ccccc2O)c([N+](=O)[O-])c1,45.5*,18.6,2.3,48.1*,27.8,70.7*,70.7*
O=C(Oc1ccc(Cl)c2cccnc12)c1cccc([N+](=O)[O-])c1,8.1,49.5,-3.3,19.6,4.4,·,·
O=C(O)c1ccc2c(=O)[nH]c(CCl)nc2c1,-3.1,-3.4,2.9,-0.7,0.3,·,·
Cc1nn(C)c(NC(=O)c2ccccc2Cl)c1Br,2.5,·,-10.8,0.0,-9.0,·,·
CC1(C)C=Cc2c(c3c(c4c(=O)c(-c5ccc(O)cc5)coc24)OC(C)(C)CC3)O1,53.9*,92.0*,-1.7,87.1*,-5.6,43.6*,64.3*
N=c1c(-c2nc3ccccc3[nH]2)cc(C(=O)c2ccco2)nn1-c1ccccc1,33.2*,-122.5,-12.8,152.8*,5.5,148.2*,27.9
CCc1ccc2nc(N(CCCN(C)C)C(=O)c3ccc(S(=O)(=O)N4CCc5ccccc5C4)cc3)sc2c1,59.3*,·,-53.8,40.5*,-9.5,30.1,59.1*
O=C(NC(=S)Nc1ccc(NC(=O)c2cccs2)cc1)c1cc2ccccc2o1,120.6*,75.8*,-9.0,56.7*,15.2,46.4*,106.3*
O=[N+]([O-])c1ccc(Cl)c(-c2ccc(/C=N/c3c(-c4ccco4)nc4ccccn34)o2)c1,90.2*,54.4,0.7,74.0*,-4.6,0.3,95.2*
SMILES,UPR XBP1 act,CHOP inh,697 NFkB inh,UPR CHOP act,Jurkat NFkB inh,CHOP UPR conf,XBP1 UPR conf
CN(c1ccccc1)S(=O)(=O)c1cccc(C(=O)NCCc2ccc(O)c(O)c2)c1,97.4*,-91.5,-7.6,92.7*,0.5,81.9*,63.9*
CCC1(c2ccccc2)NC(=O)N(CC(=O)NNC(=O)COc2ccc(Cl)cc2C)C1=O (configuration not stated),0.2,·,16.2,0.8,10.6,·,·
CC(=O)c1cccc(N=Cc2c(O)c3ccccc3oc2=O)c1,147.2*,·,8.3,158.8*,13.1,35.0*,93.2*
Cc1cccc(N2CCN(c3cccc(C)c3)C2c2cccnc2)c1,-2.9,·,-41.4,3.0,-16.5,·,·
COc1cc2c3c(c1)c(C1=NC(=S)NC1=O)c(O)n3C(C)(C)C=C2C,-0.2,38.5,0.8,0.1,-6.5,·,·
Cc1cc(C)c(NC(=O)CSc2nc(COc3ccccc3)nc3ccccc23)c(C)c1,52.7*,91.2*,-12.8,1.2,-7.3,·,46.5*
Cc1ccc(F)cc1N=Cc1c(O)c2ccccc2oc1=O,75.8*,·,-0.3,148.3*,15.5,130.8*,141.4*
O=S(=O)(CCC1CCCCN1)c1ccccc1 (configuration not stated),-4.5,·,14.6,1.8,-1.9,·,·
CCOc1cc(/C=C2/C(=N)N3C=CSC3=NC2=O)ccc1OCCCOc1ccccc1C,265.1*,84.5*,31.6,77.8*,-10.1,35.5*,134.2*
CCc1cc2c(N=Nc3c(O)[nH]c4ccccc34)ncnc2s1,35.0*,52.5,-3.1,16.3,-5.3,·,4.1
CC(=O)CCc1ccc(Oc2nc(-c3cccnc3)nc3ccccc23)cc1,13.2,38.6,-1.2,0.4,8.7,·,·
Cc1cccc(OCC(=O)N(C)CC(=O)Nc2cccc(F)c2)c1C,-0.8,·,6.1,-0.7,12.5,·,·
C#CCn1c(=NC(=O)c2ccc(S(=O)(=O)N3CCc4ccccc4C3)cc2)sc2cc(S(N)(=O)=O)ccc21,57.7*,109.6*,-26.4,81.9*,5.6,19.7,82.9*
Cc1ccc(NC(=O)c2ccc(N/N=C/c3cccc(O)c3)c([N+](=O)[O-])c2)cc1,51.4*,68.7,-7.5,63.5*,0.0,52.3*,39.1*
CC(=O)Nc1ccc(N=Cc2c(O)c(C(=O)Nc3ccccc3)cc3ccccc23)cc1,89.9*,39.5,-61.6,45.0*,-0.8,42.8*,12.6
Cc1ccccc1OCc1nc(-c2ccc(NC(=O)c3ccc4c(c3)OCO4)cc2)no1,69.1*,73.8*,-76.8,35.5,-1.2,·,44.4*
CC(C)(CNC(=O)CO/N=C1/C=C2CCC3C(C(O)C[C@@]4(C)C3CC[C@]4(O)C(=O)CO)[C@@]2(C)CC1)C(O)C(=O)O (some centres not stated),3.0,·,-2.1,-0.3,10.5,·,·
